Compound activity: PubChem, several laboratories
Shown are actives, neighbours in structure and some others; about 3% of the full set was active somewhere.
Myeloid diff MLP – promotes myeloid progenitor differentiation; ER-HoxA9 myeloid progenitors, lysozyme-GFP differentiation, flow cytometry; calls only at 10 µM; AID 624256; 360,000 compounds, 1% hits;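 active = normalized GFP-positive differentiation at or above the plate's own cutoff, the solvent-only control mean plus 3 SD; inconclusive = no clear call, values can overlap the other calls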;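 note: cells exposed to compound for four days before flow analysis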
Exocytosis inh – blocks lytic granule exocytosis | TALL-104 LAMP-1 surface exposure, flow cytometry; cells stimulated with thapsigargin and PMA | inhibition, % at 10 µM | 360,000 compounds, 0.66% hits | AID 651702;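 active = inhibition above about 55%, limit read from the data; inconclusive = no clear call, values can overlap the other calls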
DSG3 Ab inh – inhibitors of pemphigus antibody binding to human desmoglein-3 | P32926 | DSG3-coupled beads, scFv-anti-DSG3-GFP binding, flow cytometry; stronger effect = lower value | binding (percent of control), % at 10 µM | 310,000 compounds, 0.48% hits;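 active = binding more than 3 SD below its plate's average and above zero; inconclusive = below that plate limit but binding exactly zero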
HNF4A DNA FP – change in binding of human HNF4 alpha to DNA | 360,000 compounds, 0.3% hits | HNF4a-FITC DNA binding, fluorescence polarization, 1 h | P41235 | activity change, % at 10 µM; in the data active = activity change above about 30%, passing the limit was not always enough
Target sequence (P41235 whole entry, looked up): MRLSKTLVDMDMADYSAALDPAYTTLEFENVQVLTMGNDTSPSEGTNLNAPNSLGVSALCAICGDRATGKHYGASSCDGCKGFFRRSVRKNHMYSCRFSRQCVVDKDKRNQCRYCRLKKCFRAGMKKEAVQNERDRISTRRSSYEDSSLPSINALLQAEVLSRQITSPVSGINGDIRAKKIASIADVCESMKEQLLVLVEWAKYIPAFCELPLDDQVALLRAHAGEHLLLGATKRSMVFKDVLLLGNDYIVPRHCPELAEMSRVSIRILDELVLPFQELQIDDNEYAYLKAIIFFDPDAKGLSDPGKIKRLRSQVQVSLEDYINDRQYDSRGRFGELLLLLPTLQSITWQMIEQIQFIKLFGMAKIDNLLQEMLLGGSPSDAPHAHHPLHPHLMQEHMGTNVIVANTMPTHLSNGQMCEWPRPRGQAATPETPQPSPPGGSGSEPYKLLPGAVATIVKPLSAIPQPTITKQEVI
SENP1 inh – SENP1 (human) catalytic domain inhibition; Q9P0U3; recombinant SENP1 catalytic domain, CyPet-SUMO1-YPet FRET cleavage; inhibition, % at 10 µM; 360,000 compounds, 0.21% hits; AID 624204;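 active = inhibition at least 30% at 10 µM, raw YFP signal under a set limit, fluorescence ratio 0.5 to 1.5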;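 note: 0% = enzyme with DMSO and 100% = no enzyme wells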
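Test system: recombinant human SENP1 catalytic domain, His6-tagged / Medium: pH 8 Tris buffer with EDTA, NaCl, BME, BSA, NP40, catalase / Also added: SUMO1 FRET substrate flanked by Cypet and Ypet, 25 nM / Times: 50 min reaction at room temperature / Signal: FRET, CFP and YFP emission / Control set: no-enzyme low control and enzyme-plus-DMSO high control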
H9c2 protect – myocardial damage modulation in H9c2 cells. H9c2 cardiomyocytes, H2O2 injury protection, ATPLite, 2 h. protection from H2O2 cell death, % at 20 µM. 360,000 compounds, 0.63% hits. AID 588492;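 active = compounds giving at least 50% protection of heart cells from peroxide-induced death in the single-dose screen, raw or plate-pattern-corrected value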;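 note: 0% = DMSO wells with peroxide and 100% = DMSO wells without peroxide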
Granule exo CP1 – lytic granule exocytosis inhibition. TALL-104 cells, LAMP-1 externalization, flow cytometry; stimulated with PMA plus thapsigargin. AID 651954. shares compounds with Exocytosis inh. 1,500 compounds, 11% hits. inhibition, % at 10 µM; in the data active = inhibition above about 60%;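 note: 0% = stimulated vehicle wells and 100% = unstimulated wells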
Numbers without * were called inactive; i = inactive; ? = inconclusive; · = no result given; + = active, no number; ! = a repeat was not active.

SMILES	Myeloid diff MLP	Exocytosis inh	DSG3 Ab inh	HNF4A DNA FP	SENP1 inh	H9c2 protect	Granule exo CP1
C=CCn1c(C(C)n2c(-c3cnccn3)nc3ccccc32)nc2ccccc21 (centres undefined)	i	-4.2	·	2.8	3.7	·	·
COc1ccc(Cl)cc1Nc1nc(C)nc2c1nnn2Cc1ccccc1	i	-4.1	110.9	0.7	-0.3	-4.1	·
CCCCCCN1C[C@H](n2cc(-c3ccc(F)cc3)nn2)[C@@H](O)C[C@@H]1c1ccc(C)cc1	i	62.0*	99.3	-2.8	-0.3	-41.7	-10.4
O=C1CN(C(=S)NC(=O)c2ccc(-c3ccccc3)cc2)CCN1	i	-4.2	98.5	1.8	0.7	-15.9	·
O=C(Nc1ccc2nc([C@H]3C[C@H](O)[C@@H](CO)O3)[nH]c2c1)NC(c1ccccc1)c1ccccc1	i	9.1	·	-2.7	0.5	1.8	·
COc1ccc(NC(=S)N(CCCN2CCCC2)Cc2cccn2Cc2ccc(Cl)cc2)cc1Cl	i	68.7*	109.0	4.2	3.1	-6.2	43.5
COc1cc(C)c(CN2CCC(Cc3ccccc3)CC2)cc1C	i	55.6*	98.0	-4.7	0.3	-4.9	-12.5
CCCCC[C@H](C)N1C[C@H](COCc2ccccc2)Oc2cc(N3CCC[C@@H]3COC)ccc2S1(=O)=O	i	-3.6	·	1.3	1.2	·	·
CCC(C)(C)NC(=S)Nc1ccc(-c2nc3ccc(C)cc3s2)cc1	i	-0.4	96.0	7.7	-25.3	-14.7	·
COc1ccc(C)cc1NC(=O)CCNC(=O)Cn1ccc2ccccc2c1=O	i	-5.1	107.5	-1.1	-0.9	-1.5	·
Cc1ccc(/C=N/NC(=O)c2ccncc2)o1	i	0.5	112.2	-6.1	2.5	-4.1	·
O=C1NC[C@H](Cc2ccccc2)N(CCc2cccc(F)c2)C1=O	i	61.3*	104.5	0.0	0.9	1.8	-12.9
COCCn1c(SC(C)C(=O)NCC2CCCO2)nc2sc3c(c2c1=O)CCC3 (centres undefined)	i	59.4*	103.6	-7.2	2.5	3.6	-12.8
CC(C)CC(=O)NC(=S)Nc1ccc(CN2CCOCC2)cc1	i	4.7	109.0	0.5	-1.5	16.1	·
CN1CCN(CC(O)COC(c2ccc(Cl)cc2)c2ccc(Cl)cc2)CC1 (centres undefined)	i	57.3*	111.2	5.1	2.3	-0.1	17.4
CCOC(=O)c1ccc(NC(=O)c2sc3nc(N4CCOCC4)c4c(c3c2N)CCCC4)cc1	i	92.7*	98.1	-3.3	-50.4	-1.6	-12.7
CCOC(=O)CNC(=O)CN1CCC(c2nc3ccccc3[nH]2)CC1	i	0.4	103.3	-1.0	0.0	-0.3	·
CCN(CC)c1nc(C)nc2c1cnn2CCc1ccccc1	i	71.1*	103.9	-2.7	-4.4	-0.5	-3.4
CCN1CCN(Cc2ccc(NC(=O)c3ccc(C)c(NC(=O)C[C@@H]4NC(=O)[C@H](Cc5ccccc5)NC4=O)c3)cc2C(F)(F)F)CC1	i	76.5*!	109.7	2.4	1.1	-0.3	-12.8
Oc1ccc(-c2c(-c3ccsc3)sc3ccccc23)cc1	i	86.7*	104.8	-0.4	-1.3	-16.1	-3.4
CCN(c1ccccc1)S(=O)(=O)c1cccc(C(=O)NCC(c2ccc(F)cc2)N2CCOCC2)c1 (centres undefined)	i	1.9	111.9	-2.7	-1.1	4.3	·
CCOC(=O)c1c[nH]c(=S)n(-c2ccccc2)c1=O	i	-4.9	101.0	-0.1	1.6	4.0	·
Clc1cccc(CN2CCc3c([nH]c4ccccc34)C2)c1	i	58.0*	106.6	-1.4	-24.2	1.4	-14.2
O=C(Cc1n[nH]c(=O)c2ccccc12)OCC(=O)c1ccc(F)cc1	i	4.5	110.1	2.9	2.2	42.0	·
CCOc1cccc(-c2nnc3n2N=C(c2cc(OC)ccc2OC)CS3)c1	i	75.1*	108.8	0.7	0.0	6.4	7.1
SMILES	Myeloid diff MLP	Exocytosis inh	DSG3 Ab inh	HNF4A DNA FP	SENP1 inh	H9c2 protect	Granule exo CP1
O=C(NCCc1ccc(Cl)cc1)C1CCN(S(=O)(=O)c2ccc(Br)s2)CC1	i	64.6*	110.1	-0.4	-0.4	-11.4	-12.9
COc1cc(NC(=O)c2cccs2)c(OC)cc1NC(=O)CCC(=O)Nc1cccc2ncccc12	i	60.3*	99.4	2.2	0.0	27.1	-3.0
CCOC(=O)C1c2cccc(O)c2CCN1C(C)=O (centres undefined)	i	113.9*	98.7	5.6	1.3	7.9	-13.4
Cc1noc(C)c1CCC(=O)N1CCCC(N2CCN(c3ccc(F)cc3)CC2)C1 (centres undefined)	i	2.7	106.3	5.1	-0.5	3.7	·
CCOc1ccc(NC(=O)CCC(=O)NNC(=O)COc2ccc(C)cc2Br)cc1	i	-4.5	95.8	0.4	2.9	-9.4	·
COc1ccc(CC(=O)Nc2cc(Cl)ccc2N2CCCC2)cc1	i	66.9*	107.3	-0.2	1.2	-9.7	-3.8
O=C(NCc1ccccc1)C1(c2ccccc2)CCN(S(=O)(=O)c2ccccc2)CC1	i	62.7*	98.8	-0.8	0.3	15.3	-3.3
CN(CC(=O)Nc1cccc(S(=O)(=O)N2CCCC2)c1)Cc1ccccc1	i	2.9	·	-2.6	0.4	-0.3	·
CCCCN(CC(O)COc1cccc(C)c1)CC(O)COc1cccc(C)c1 (centres undefined)	i	82.8*	·	4.2	-0.7	-6.2	-4.3
O=C(Nc1ccc(Cl)cc1C(=O)N1CCCC1)c1cccc([N+](=O)[O-])c1	i	15.4	94.2	2.1	0.1	0.0	·
Cc1onc(-c2ccccc2)c1C(=O)OCCOc1ccccc1F	i	80.4*	98.8	0.6	1.0	-12.3	-9.7
CCCCCCCN1CCC(=O)N([C@H](CO)CC(C)C)CC1	i	81.3*	100.4	2.0	-0.5	-3.1	-13.3
COC1=CC(=O)c2c(ccc3ncnc(N)c23)C1=O	·	88.4*	87.0	-6.1	6.6	-13.8	14.0
COc1ccc(C)cc1NC(=O)c1nn(-c2ccccc2)cc1OC	i	100.0*	105.3	-0.5	-0.6	8.0	-0.9
COc1cc2nc(Nc3ccc(F)cc3)nc(N)c2cc1OC	i	64.6*	96.0	0.3	0.3	54.9*	-11.5
O=c1c2ccccc2nc(-c2ccco2)n1Cc1ccccc1	i	-1.0	104.6	4.9	0.2	-1.9	·
